The record followed here is ChEMBL document CHEMBL3751676, “Combating P-glycoprotein-mediated multidrug resistance with 10-O-phenyl dihydroartemisinin ethers in MCF-7 cells” (Eur J Med Chem, 2016).

In general, GI50 refers to the concentration giving 50% growth inhibition. Usually Papp A→B stands for the apparent permeability from the apical to the basolateral side of a cell layer. The term Papp B→A denotes the apparent permeability from the basolateral to the apical side of a cell layer. The efflux ratio is the permeability from basolateral to apical divided by that in the opposite direction, in the common usage.

The subject of data set [1] is MCF7. Briefly: Antiproliferative activity against human MCF7 cells after 96 hrs by MTT assay. The note with it: MCF7, 96 h. It is filed as functional. Put shortly:
(§1)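 MTT: cells seeded at 1.5-4.0 × 10^4 cells/mL and incubated overnight at 37 C, then exposed to 5-9 concentrations (DMSO stocks diluted in growth medium; final DMSO ≤0.5%) for 96 h. MTT added at 0.5 mg/mL for a further 4 h at 37 C and the formazan dissolved. Inhibition calculated relative to control; GI50 estimated by curve fitting; 3-5 repeats, mean ± SD.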
(In general: Tetrazolium dyes change colour on reduction, which living cells bring about.)

A short description of data set [2]: Antiproliferative activity against human MCF7/ADR cells after 96 hrs by MTT assay. It is filed as functional. Conditions: NCI/ADR-RES. The essentials: as §1
The subject of data set [3] is NCI/ADR-RES. The experiment in a line: Selectivity index, ratio of GI50 for human MCF7 cells to GI50 for human MCF7/ADR cells. It is filed as functional.
Data set [4] has as its target T1, MDR1 (ABCB1) (Homo sapiens, UniProt P08183). The experiment in a line: Activity at MDR1 (unknown origin) expressed in MDCK cells assessed as permeability across apical to basolateral after 90 mins by LC-MS/MS analysis. It is filed as ADME, cell-based.
Data set [5] concerns the target T1, MDR1 (ABCB1). Briefly: Activity at MDR1 (unknown origin) expressed in MDCK cells assessed as permeability across basolateral to apical after 90 mins by LC-MS/MS analysis. It is filed as ADME, cell-based.
The nature of data set [6]: Permeability across apical to basolateral side in MDCK cells after 90 mins by LC-MS/MS analysis. It is filed as ADME, cell-based, Canis lupus familiaris. Conditions: dog. The essentials: (§2)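 Wild-type MDCK cells on Transwell filters. Transport was run in HBSS pH 7.4 at 37 °C in A-B and B-A directions, and plates were separated after 90 min incubation. Efflux ratio is Papp(B-A)/Papp(A-B). Papp is reported as "<" when receiver concentrations were below the quantitation limit.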

Data set [7] can be described thus: Permeability across basolateral to apical side in MDCK cells after 90 mins by LC-MS/MS analysis. It is filed as ADME, cell-based, Canis lupus familiaris. The note with it: dog. Put shortly: as §2
Data set [8] addresses T1, MDR1 (ABCB1). The experiment in a line: Activity at MDR1 (unknown origin) expressed in MDCK cells assessed as efflux ratio of permeability across basolateral to apical side over apical to basolateral side. It is filed as ADME, cell-based.
Data set [9] is described as follows: Efflux ratio of permeability across basolateral to apical side over apical to basolateral side in MDCK cells. The note with it: dog. It is filed as ADME, cell-based, Canis lupus familiaris. Put shortly: as §2

T1 sequence (P08183 whole entry): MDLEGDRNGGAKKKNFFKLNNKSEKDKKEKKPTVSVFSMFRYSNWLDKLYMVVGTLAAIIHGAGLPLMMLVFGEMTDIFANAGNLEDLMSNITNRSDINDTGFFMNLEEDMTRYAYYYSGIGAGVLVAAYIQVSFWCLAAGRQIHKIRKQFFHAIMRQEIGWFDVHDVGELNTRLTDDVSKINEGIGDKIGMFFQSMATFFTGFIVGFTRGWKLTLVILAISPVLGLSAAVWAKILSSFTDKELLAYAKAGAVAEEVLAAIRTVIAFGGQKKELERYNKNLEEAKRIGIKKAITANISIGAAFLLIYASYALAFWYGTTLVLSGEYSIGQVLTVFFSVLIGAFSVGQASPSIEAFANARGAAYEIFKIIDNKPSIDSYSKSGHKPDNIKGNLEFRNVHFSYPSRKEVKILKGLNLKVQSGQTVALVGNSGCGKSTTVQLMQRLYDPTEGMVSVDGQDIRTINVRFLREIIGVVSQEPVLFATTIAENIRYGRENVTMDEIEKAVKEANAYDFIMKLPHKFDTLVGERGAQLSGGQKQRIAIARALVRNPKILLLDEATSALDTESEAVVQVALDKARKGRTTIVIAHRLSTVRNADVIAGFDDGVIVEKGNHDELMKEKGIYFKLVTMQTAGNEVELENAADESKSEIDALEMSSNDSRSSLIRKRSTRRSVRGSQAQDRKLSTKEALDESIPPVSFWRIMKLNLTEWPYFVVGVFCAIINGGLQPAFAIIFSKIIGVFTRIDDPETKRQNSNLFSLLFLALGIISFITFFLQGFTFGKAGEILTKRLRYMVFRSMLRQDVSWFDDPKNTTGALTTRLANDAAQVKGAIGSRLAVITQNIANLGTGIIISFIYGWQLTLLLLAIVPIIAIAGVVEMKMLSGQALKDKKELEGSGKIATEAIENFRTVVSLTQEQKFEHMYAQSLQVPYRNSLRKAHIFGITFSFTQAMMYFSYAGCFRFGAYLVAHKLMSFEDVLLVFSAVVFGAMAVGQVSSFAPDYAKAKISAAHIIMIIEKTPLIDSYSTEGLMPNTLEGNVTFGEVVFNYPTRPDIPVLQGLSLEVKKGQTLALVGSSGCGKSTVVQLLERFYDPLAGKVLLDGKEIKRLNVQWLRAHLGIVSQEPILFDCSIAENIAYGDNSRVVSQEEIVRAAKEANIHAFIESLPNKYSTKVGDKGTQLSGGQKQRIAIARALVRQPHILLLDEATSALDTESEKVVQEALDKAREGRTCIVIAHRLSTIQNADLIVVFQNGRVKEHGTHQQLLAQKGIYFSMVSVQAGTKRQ

Consider `C[C@H]1[C@@H](Oc2ccc(CN3CCN(c4ccccc4)CC3)cc2)O[C@@H]2O[C@@]3(C)CC[C@H]4[C@H](C)CC[C@@H]1[C@@]24OO3`, for which the results for the GI50 in [1] and in data set [2] were 240 nM and 21 nM, respectively. Further, the RatioGI50 in [3] is 11.43.
In the case of `COc1ccccc1N1CCN(C(=O)Cc2ccc(O[C@H]3O[C@@H]4O[C@@]5(C)CC[C@H]6[C@H](C)CC[C@@H]([C@H]3C)[C@@]46OO5)cc2)CC1`, the figures for the GI50 in data set [1] and in data set [2] were 470 nM and 43 nM, respectively. The RatioGI50 in [3] was 10.93.
Taken in the same sequence, the figures for `C[C@H]1[C@@H](Oc2ccc(/C=C/C(=O)N3CCN(c4ccccn4)CC3)cc2)O[C@@H]2O[C@@]3(C)CC[C@H]4[C@H](C)CC[C@@H]1[C@@]24OO3` were 290 nM, 110 nM and 2.64.
Consider `C[C@H]1[C@@H](Oc2ccc(CC(=O)N3CCN(c4ccc(F)cc4)CC3)cc2)O[C@@H]2O[C@@]3(C)CC[C@H]4[C@H](C)CC[C@@H]1[C@@]24OO3`, for which the values for the GI50 in data set [1] and in data set [2] were 290 nM and 44 nM, respectively. Also, the RatioGI50 in data set [3] came out at 7.11.
For the compound `C[C@H]1[C@@H](O)O[C@@H]2O[C@@]3(C)CC[C@H]4[C@H](C)CC[C@@H]1[C@@]24OO3` [ARTENIMOL], the 50% growth inhibitory concentration (GI50) was 33200 nM in [1] and 3320 nM in data set [2]. Besides, the RatioGI50 in data set [3] was determined as 10. The Papp A→B at 1.5 h in [4] came to 28 ×10⁻⁶ cm/s; in data set [6] it was 31.4 ×10⁻⁶ cm/s. The Papp B→A at 1.5 h in data set [5] was determined as 24.9 ×10⁻⁶ cm/s; in data set [7], 25.1 ×10⁻⁶ cm/s. The efflux ratio in data set [8] amounted to 0.89; in data set [9], 0.8.
Turning to `C[C@H]1[C@@H](Oc2ccc(CN3CCN(c4ccccn4)CC3)cc2)O[C@@H]2O[C@@]3(C)CC[C@H]4[C@H](C)CC[C@@H]1[C@@]24OO3`, the GI50 in data set [1] was 170 nM; in data set [2] it was 55 nM. The RatioGI50 in data set [3] is 3.09.
Turning to `C=C[C@H]1C[N@@]2CC[C@H]1C[C@@H]2[C@@H](O)c1ccnc2ccc(OC)cc12` [QUINIDINE], the values for the apparent permeability from apical to basolateral (Papp A→B) at 1.5 h in [4] and in data set [6] were 4.37 ×10⁻⁶ cm/s and 9.98 ×10⁻⁶ cm/s, respectively. Also, the Papp B→A at 1.5 h in data set [5] was found to be 34.1 ×10⁻⁶ cm/s; in data set [7], 23.4 ×10⁻⁶ cm/s. Besides, the values for the efflux ratio in data set [8] and in [9] were 7.81 and 2.34, respectively.
As for `C[C@H]1[C@@H](Oc2ccc(CC(=O)N3CCN(c4cccc(C(F)(F)F)c4)CC3)cc2)O[C@@H]2O[C@@]3(C)CC[C@H]4[C@H](C)CC[C@@H]1[C@@]24OO3`, the GI50 in data set [1] was 260 nM; in data set [2], 41 nM. The RatioGI50 in data set [3] is listed as 6.34.
Taken in the same sequence, the figures for `C[C@H]1[C@@H](Oc2ccc(CN3CCN(c4cccc(C(F)(F)F)c4)CC3)cc2)O[C@@H]2O[C@@]3(C)CC[C@H]4[C@H](C)CC[C@@H]1[C@@]24OO3` were 220 nM, 33 nM and 6.67.
Taken in the same sequence, the figures for `C[C@H]1[C@@H](Oc2ccc(C(=O)N3CCN(c4ccccc4)CC3)cc2)O[C@@H]2O[C@@]3(C)CC[C@H]4[C@H](C)CC[C@@H]1[C@@]24OO3` were 100 nM, 75 nM and 1.33.
In the case of `COCCc1ccc(OCC(O)CNC(C)C)cc1` (stereo not drawn) [METOPROLOL], the Papp A→B at 1.5 h is 22.2 ×10⁻⁶ cm/s in data set [4] and 24.3 ×10⁻⁶ cm/s in [6]. Moreover, the results for the Papp B→A at 1.5 h in data set [5] and in data set [7] were 23.7 ×10⁻⁶ cm/s and 18.5 ×10⁻⁶ cm/s, respectively. The results for the efflux ratio in data set [8] and in data set [9] were 1.07 and 0.76, respectively.
As to `C[C@H]1[C@@H](Oc2ccc(CC(=O)N3CCN(c4ccccc4)CC3)cc2)O[C@@H]2O[C@@]3(C)CC[C@H]4[C@H](C)CC[C@@H]1[C@@]24OO3`, the GI50 in data set [1] was found to be 430 nM; in [2], 90 nM. Moreover, in data set [3], the RatioGI50 worked out at 4.78.
Turning to `COc1cccc2c1C(=O)c1c(O)c3c(c(O)c1C2=O)C[C@@](O)(C(=O)CO)C[C@@H]3O[C@H]1C[C@H](N)[C@H](O)[C@H](C)O1.Cl` [DOXORUBICIN HYDROCHLORIDE], the GI50 amounted to 54 nM in data set [1] and 520 nM in data set [2]. Further, the RatioGI50 in data set [3] worked out at 0.1.
Consider `C[C@H]1[C@@H](Oc2ccc(CC(=O)N3CCN(c4ccccn4)CC3)cc2)O[C@@H]2O[C@@]3(C)CC[C@H]4[C@H](C)CC[C@@H]1[C@@]24OO3`, for which the GI50 in [1] was 960 nM; in data set [2] it was 80 nM. Moreover, the RatioGI50 in [3] is on record as 12.
Consider `C[C@H]1[C@@H](Oc2ccc(/C=C/C(=O)N3CCN(c4ccc(F)cc4)CC3)cc2)O[C@@H]2O[C@@]3(C)CC[C@H]4[C@H](C)CC[C@@H]1[C@@]24OO3`, for which the GI50 was 270 nM in [1] and 38 nM in data set [2]. For the same compound, the RatioGI50 in data set [3] is on record as 8.57.
As to `COc1ccccc1N1CCN(C(=O)/C=C/c2ccc(O[C@H]3O[C@@H]4O[C@@]5(C)CC[C@H]6[C@H](C)CC[C@@H]([C@H]3C)[C@@]46OO5)cc2)CC1`, the GI50 in data set [1] was 140 nM; in [2] it was 31 nM. The RatioGI50 in data set [3] came out at 4.52.
Consider `C[C@H]1[C@@H](Oc2ccc(/C=C/C(=O)N3CCN(c4ccccc4)CC3)cc2)O[C@@H]2O[C@@]3(C)CC[C@H]4[C@H](C)CC[C@@H]1[C@@]24OO3`, for which the GI50 in [1] was 110 nM; in data set [2] it was 51 nM. In data set [3], the RatioGI50 is listed as 2.16.
On to `C[C@H]1[C@@H](Oc2ccc(CN3CCN(c4ccc(F)cc4)CC3)cc2)O[C@@H]2O[C@@]3(C)CC[C@H]4[C@H](C)CC[C@@H]1[C@@]24OO3`, for which the GI50 in data set [1] turned out to be 530 nM; in data set [2] it was 25 nM. Moreover, in data set [3], the RatioGI50 is 21.2. The Papp A→B at 1.5 h in data set [4] was less than 1.34 ×10⁻⁶ cm/s; in [6], less than 1.33 ×10⁻⁶ cm/s. The Papp B→A at 1.5 h in [5] was less than 0.85 ×10⁻⁶ cm/s; in [7], less than 0.83 ×10⁻⁶ cm/s.
With `COc1ccccc1N1CCN(Cc2ccc(O[C@H]3O[C@@H]4O[C@@]5(C)CC[C@H]6[C@H](C)CC[C@@H]([C@H]3C)[C@@]46OO5)cc2)CC1`, the figures for the GI50 in data set [1] and in data set [2] were 580 nM and 150 nM, respectively. Also, the RatioGI50 in data set [3] is listed as 3.87.
